The values that follow come from ChEMBL document CHEMBL3877303 (J Med Chem, 2017).

One series concerns GISTT1. Kind of series: Induction of apoptosis in human GISTT1 cells assessed as cleavage of PARP at 0.1 to 3 uM by Western blot analysis. Format: functional, cell-based. The essentials:
(§1)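 Cells were treated with DMSO or serially diluted compound for the indicated periods. They were washed in ice-cold PBS and lysed in RIPA buffer with protease/phosphatase inhibitors, and protein was quantified by BCA. Lysates were resolved by SDS-PAGE, transferred to PVDF and blocked in 5% milk/TBST. Blots were probed for PARP and caspase-3, with β-actin as loading control, and detected by ECL.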

In series [1] the target is T1, BCR/ABL p210 fusion protein (Homo sapiens, UniProt A1Z199). Kind of series: Inhibition of BCR/ABL p210 fusion protein mediated signaling pathways assessed as reduction in CrkL phosphorylation at Y207 in human MEG01 cells at 0.01 to 3 uM measured after 2 hrs by immunoblotting. The following applies: MEG-01. Format: cell-based. In outline:
(§2)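 After an ice-cold PBS wash, cells were lysed in RIPA buffer (50 mM Tris pH 8.0) with protease and phosphatase inhibitors, and protein was quantified by BCA. Lysates were run on SDS-PAGE, transferred to PVDF and blocked in 5% milk/TBST. Phospho- and total proteins were probed by immunoblot with ECL detection; β-actin served as loading control.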
On the technique in general: In western blotting, separated proteins are transferred to a membrane and probed.

The nature of series [2]: Half life in Sprague-Dawley rat at 1 mg/kg, iv. Format: ADME, organism-based. The note with it: in vivo. In outline: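 Male Sprague-Dawley rats aged six to eight weeks were fasted overnight and then dosed iv or orally. Blood (~0.2 mL) was drawn from the jugular vein into heparin and kept on ice. Sampling was at 1 min to 8 h for iv and 5 min to 24 h for oral. Plasma was separated by centrifugation at 2-8 °C and stored at -80 °C until analysis.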

The target of series [3] is Serine/threonine-protein kinase 10 (Homo sapiens) (UniProt O94804). Kind of series: Inhibition of LOK (unknown origin) assessed as residual activity at 1 uM by KINOMEscan binding assay relative to control.
Sequence of Serine/threonine-protein kinase 10 (Homo sapiens) (O94804 whole entry, looked up): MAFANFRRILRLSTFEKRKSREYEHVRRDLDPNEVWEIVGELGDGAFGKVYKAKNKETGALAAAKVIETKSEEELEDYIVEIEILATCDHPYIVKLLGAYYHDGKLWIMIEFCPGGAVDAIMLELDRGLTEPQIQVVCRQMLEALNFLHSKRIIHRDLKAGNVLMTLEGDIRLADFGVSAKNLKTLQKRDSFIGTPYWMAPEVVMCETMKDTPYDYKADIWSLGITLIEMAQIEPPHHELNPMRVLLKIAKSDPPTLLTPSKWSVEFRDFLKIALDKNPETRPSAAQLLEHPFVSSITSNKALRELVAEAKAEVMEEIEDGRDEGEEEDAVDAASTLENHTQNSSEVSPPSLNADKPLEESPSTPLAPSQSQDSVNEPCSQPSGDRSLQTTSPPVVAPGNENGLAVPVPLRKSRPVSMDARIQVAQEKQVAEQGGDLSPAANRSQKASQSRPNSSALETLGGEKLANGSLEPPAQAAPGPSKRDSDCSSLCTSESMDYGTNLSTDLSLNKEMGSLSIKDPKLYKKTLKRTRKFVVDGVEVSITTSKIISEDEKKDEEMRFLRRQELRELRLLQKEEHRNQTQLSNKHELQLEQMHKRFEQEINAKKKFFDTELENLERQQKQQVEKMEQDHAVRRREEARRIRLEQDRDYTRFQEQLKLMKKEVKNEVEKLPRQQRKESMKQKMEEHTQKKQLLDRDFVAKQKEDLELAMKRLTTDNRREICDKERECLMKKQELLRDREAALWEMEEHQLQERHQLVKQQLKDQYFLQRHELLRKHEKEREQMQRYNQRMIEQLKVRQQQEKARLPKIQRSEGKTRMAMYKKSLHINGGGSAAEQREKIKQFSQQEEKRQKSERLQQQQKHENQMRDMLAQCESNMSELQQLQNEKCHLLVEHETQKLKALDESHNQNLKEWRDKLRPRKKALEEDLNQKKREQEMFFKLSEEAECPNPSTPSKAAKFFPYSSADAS
The target in series [4] is T2, Mast/stem cell growth factor receptor Kit (Homo sapiens, UniProt P10721). Kind of series: Inhibition of c-KIT autophosphorylation at Y719 in human GIST882 cells at 0.01 to 3 uM measured after 2 hrs by immunoblotting. It counts as cell-based. The essentials:
as §2

Series [5] has as its target Tyrosine-protein kinase Blk (Homo sapiens, UniProt P51451). Kind of series: Inhibition of full length recombinant His-tagged human BLK cytoplasmic domain expressed in baculovirus expression system measured after 1 hr by FRET based Z'Lyte assay. In outline:
(§3)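 Z'-LYTE FRET biochemical kinase assay run by Invitrogen on selected kinases identified from binding profiling; IC50 from dose-response.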

For another series, the system named is K562. Kind of series: Induction of apoptosis in human K562 cells assessed as cleavage of PARP at 0.1 to 3 uM by Western blot analysis. Format: functional, cell-based. The essentials: as §1
Series [6] concerns the target Macrophage colony-stimulating factor 1 receptor (Homo sapiens, UniProt P07333). The following applies: BaF3.
Series [7] concerns the target T1, BCR/ABL p210 fusion protein. Kind of series: Inhibition of BCR/ABL p210 fusion protein mediated signaling pathways assessed as reduction in CrkL phosphorylation at Y207 in human K562 cells at 0.01 to 3 uM measured after 2 hrs by immunoblotting. Format: cell-based. In outline:
as §2

Series [8] addresses Discoidin domain-containing receptor 2 (Homo sapiens, UniProt Q16832). Kind of series: Inhibition of recombinant His-tagged human DDR2 cytoplasmic domain expressed in baculovirus expression system measured after 1 hr by FRET based Z'Lyte assay. In outline: as §3
Series [9] has as its target Tyrosine-protein kinase ABL1 (Homo sapiens, UniProt P00519). Kind of series: Inhibition of C-terminal His-tagged human ABL1 expressed in baculovirus infected SF9 cells assessed as residual activity at 1 uM using Tyr 02 peptide as substrate measured after 1 hr by FRET based Z'Lyte assay relative to control.
Series [10] deals with Tyrosine-protein kinase Lck (Homo sapiens, UniProt P06239). The following applies: BaF3.
Sequence of Tyrosine-protein kinase Lck (P06239 2-509 limits assumed): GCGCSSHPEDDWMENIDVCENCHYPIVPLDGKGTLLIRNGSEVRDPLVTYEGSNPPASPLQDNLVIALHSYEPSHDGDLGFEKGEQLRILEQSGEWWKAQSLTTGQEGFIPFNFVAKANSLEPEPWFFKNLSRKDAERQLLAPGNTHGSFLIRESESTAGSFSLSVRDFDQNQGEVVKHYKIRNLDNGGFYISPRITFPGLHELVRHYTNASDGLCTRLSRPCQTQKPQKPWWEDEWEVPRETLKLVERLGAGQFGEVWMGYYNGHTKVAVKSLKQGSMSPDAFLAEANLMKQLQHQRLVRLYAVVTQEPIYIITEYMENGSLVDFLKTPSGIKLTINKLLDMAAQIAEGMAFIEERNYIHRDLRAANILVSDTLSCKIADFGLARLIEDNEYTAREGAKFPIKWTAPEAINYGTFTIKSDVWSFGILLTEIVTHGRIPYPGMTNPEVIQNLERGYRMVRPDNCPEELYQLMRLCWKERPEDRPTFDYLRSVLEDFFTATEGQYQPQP
Series [11] has as its target T3, Discoidin domain-containing receptor 2 (Homo sapiens) (UniProt Q16832).
T3 sequence (whole entry): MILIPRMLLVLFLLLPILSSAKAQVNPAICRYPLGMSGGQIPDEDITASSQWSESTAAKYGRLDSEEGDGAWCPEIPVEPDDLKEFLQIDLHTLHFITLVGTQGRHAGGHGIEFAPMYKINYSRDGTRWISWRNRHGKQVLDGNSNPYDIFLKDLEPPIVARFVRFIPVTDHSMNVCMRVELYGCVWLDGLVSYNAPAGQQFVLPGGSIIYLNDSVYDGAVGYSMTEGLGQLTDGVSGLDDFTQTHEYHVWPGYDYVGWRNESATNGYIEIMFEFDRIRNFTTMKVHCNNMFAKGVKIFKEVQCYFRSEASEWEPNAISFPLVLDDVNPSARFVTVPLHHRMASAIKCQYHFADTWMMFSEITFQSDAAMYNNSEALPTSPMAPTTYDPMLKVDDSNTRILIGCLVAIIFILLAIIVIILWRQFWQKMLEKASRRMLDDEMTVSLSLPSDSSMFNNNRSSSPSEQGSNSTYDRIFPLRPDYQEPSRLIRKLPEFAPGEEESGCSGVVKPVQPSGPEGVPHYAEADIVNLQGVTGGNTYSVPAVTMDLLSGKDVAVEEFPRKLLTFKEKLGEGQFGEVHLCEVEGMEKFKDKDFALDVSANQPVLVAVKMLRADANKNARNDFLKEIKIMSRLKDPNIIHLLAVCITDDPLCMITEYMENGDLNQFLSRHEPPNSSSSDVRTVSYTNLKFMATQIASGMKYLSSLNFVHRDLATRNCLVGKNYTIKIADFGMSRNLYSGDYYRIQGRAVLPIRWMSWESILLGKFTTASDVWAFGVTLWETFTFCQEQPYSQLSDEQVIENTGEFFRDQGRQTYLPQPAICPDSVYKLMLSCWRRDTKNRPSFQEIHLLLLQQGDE
Kind of series: Inhibition of recombinant His-tagged human DDR2 cytoplasmic domain expressed in baculovirus expression system assessed as residual activity at 1 uM by KINOMEscan binding assay relative to control.

The test system of a further series is BaF3. Kind of series: Inhibition of BCR/ABL p210 fusion protein M356T mutant (unknown origin) expressed in BAF3 cells assessed as growth inhibition measured after 72 hrs by CellTiter-Glo or CCK8 assay. Format: cell-based. The following applies: Homo sapiens. In outline:
(§4)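 BaF3 lines were made by retroviral transduction with kinase-fusion MSCV vectors packaged in HEK293T cells. Cells were selected with puromycin for 48 h, then selected again without IL-3 so growth depends on the introduced kinase. […] They were seeded at 1 to 2.5×10^4 cells/mL with compound dilutions and incubated 72 h. Viability was read by CellTiter-Glo luminescence or CCK-8 absorbance (450/655 nm), normalized to DMSO control; GI50 was curve-fitted from triplicate tests.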
For orientation: In ATP-based viability assays light output follows the ATP content of the culture.

The test system of series [12] is Mast/stem cell growth factor receptor Kit (Homo sapiens), P10721 [T670I]. Kind of series: Inhibition of Tel-fused c-KIT T670I mutant (unknown origin) expressed in BAF3 cells assessed as growth inhibition measured after 72 hrs by CellTiter-Glo or CCK8 assay. It counts as cell-based. In outline:
as §4

In series [13] the target is T2, Mast/stem cell growth factor receptor Kit. The following applies: GISTT1, 1 uM.

Each structure is given as a SMILES string. Activity calls are given as the source filed them. No cut-off for these calls is given here.

T2 sequence (P10721 whole entry): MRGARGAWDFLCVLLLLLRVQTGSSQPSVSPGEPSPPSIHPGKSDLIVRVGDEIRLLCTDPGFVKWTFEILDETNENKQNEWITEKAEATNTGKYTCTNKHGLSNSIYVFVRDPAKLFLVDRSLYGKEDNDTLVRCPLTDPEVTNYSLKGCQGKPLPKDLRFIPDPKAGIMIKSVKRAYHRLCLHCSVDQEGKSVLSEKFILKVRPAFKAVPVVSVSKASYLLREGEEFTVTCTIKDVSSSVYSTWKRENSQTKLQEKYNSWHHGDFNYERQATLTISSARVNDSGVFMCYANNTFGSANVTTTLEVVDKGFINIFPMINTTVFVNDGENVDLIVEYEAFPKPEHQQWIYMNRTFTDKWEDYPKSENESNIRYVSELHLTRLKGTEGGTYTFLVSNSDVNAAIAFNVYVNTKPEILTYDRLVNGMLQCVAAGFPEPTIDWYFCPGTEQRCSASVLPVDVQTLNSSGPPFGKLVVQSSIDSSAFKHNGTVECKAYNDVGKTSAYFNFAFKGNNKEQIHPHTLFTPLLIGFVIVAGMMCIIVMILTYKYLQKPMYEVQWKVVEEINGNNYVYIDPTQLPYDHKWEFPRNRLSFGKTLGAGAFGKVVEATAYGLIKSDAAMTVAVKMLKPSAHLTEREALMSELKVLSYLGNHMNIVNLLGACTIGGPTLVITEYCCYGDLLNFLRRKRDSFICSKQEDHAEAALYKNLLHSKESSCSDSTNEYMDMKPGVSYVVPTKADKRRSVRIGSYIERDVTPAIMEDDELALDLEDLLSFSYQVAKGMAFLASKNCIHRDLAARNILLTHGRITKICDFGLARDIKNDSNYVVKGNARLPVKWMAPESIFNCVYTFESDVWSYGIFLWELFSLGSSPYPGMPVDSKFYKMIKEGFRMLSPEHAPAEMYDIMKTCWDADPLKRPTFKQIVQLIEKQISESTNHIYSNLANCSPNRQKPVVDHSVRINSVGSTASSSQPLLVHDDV
T1 sequence (A1Z199 1-97): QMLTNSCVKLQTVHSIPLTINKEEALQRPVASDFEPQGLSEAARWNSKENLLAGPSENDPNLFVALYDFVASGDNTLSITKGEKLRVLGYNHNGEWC
Sequence of Macrophage colony-stimulating factor 1 receptor (P07333 whole entry, the tested form may be a part): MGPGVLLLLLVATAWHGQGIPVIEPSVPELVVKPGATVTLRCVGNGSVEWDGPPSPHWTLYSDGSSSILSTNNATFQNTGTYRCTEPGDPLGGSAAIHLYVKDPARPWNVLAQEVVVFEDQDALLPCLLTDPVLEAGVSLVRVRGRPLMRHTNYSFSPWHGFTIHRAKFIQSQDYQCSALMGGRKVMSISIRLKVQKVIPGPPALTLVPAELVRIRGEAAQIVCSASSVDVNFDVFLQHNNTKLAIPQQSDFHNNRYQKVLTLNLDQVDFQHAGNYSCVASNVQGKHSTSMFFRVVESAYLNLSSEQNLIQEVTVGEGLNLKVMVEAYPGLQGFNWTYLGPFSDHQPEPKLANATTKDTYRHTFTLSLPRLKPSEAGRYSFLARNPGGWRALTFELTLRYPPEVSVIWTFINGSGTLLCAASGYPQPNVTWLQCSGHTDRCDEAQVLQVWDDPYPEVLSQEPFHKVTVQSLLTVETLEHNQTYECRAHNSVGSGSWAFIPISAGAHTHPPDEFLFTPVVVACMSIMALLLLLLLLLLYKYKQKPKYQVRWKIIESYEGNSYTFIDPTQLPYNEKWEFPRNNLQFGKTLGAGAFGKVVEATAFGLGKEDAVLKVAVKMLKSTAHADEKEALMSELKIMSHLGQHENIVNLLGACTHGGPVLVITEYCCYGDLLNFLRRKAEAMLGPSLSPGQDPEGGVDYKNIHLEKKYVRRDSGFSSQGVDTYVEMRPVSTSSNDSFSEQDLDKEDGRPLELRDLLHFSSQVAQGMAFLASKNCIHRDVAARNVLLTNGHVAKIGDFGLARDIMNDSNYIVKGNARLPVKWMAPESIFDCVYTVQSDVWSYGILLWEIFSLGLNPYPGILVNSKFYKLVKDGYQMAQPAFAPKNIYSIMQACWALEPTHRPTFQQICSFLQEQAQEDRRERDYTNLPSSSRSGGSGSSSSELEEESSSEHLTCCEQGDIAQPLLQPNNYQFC
Sequence of Mast/stem cell growth factor receptor Kit (Homo sapiens), P10721 [T670I] (P10721 whole entry T670I, the tested form may be a part): as the sequence (P10721 whole entry) above, with T670I counted along it
Sequence of Tyrosine-protein kinase ABL1 (P00519 whole entry): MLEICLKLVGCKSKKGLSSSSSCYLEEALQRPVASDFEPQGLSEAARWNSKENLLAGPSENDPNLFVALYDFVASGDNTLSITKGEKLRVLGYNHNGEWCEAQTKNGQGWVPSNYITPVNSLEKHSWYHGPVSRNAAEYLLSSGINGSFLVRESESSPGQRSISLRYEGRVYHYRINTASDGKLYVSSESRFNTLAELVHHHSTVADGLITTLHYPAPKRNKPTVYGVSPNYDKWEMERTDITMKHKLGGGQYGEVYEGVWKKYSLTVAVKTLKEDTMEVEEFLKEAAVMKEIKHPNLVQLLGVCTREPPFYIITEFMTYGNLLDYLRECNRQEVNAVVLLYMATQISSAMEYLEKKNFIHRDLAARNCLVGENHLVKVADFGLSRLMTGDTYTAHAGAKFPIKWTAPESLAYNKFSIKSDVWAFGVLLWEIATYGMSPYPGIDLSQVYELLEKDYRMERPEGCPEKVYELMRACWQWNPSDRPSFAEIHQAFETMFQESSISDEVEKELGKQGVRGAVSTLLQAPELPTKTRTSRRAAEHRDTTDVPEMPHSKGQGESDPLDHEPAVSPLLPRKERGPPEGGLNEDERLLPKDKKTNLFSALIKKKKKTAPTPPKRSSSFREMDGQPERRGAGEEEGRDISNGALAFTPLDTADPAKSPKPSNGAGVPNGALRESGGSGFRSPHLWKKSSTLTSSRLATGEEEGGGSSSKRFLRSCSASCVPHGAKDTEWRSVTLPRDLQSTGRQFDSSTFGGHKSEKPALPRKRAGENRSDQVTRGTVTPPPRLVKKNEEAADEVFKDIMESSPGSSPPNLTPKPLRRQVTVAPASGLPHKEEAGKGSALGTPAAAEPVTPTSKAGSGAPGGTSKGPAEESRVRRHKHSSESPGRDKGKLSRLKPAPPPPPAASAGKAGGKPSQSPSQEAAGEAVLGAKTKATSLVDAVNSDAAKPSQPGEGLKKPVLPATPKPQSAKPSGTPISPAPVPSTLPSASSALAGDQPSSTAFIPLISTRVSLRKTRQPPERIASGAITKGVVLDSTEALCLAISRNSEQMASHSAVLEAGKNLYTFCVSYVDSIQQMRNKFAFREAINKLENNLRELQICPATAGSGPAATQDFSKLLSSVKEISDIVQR

As a reminder, the half-life is how long it takes for the measured level to halve. Low values mean fast loss, high ones slow loss. The term IC50 denotes the point on the concentration scale where inhibition reaches its midpoint. As a reminder, the GI50 is the concentration at which growth is held to half of that of the control. On to `Cc1ccc(C(=O)N2CCC(Oc3cc(NC(=O)c4ccc(CN5CCN(C)CC5)c(C(F)(F)F)c4)ccc3C)CC2)cn1`, for which the result in the series on GISTT1 and in the series with K562 was Active. Also, the inhibition result in [1], in [4] and in series [7] was “Active” in each case. The half-life in series [2] was 2.47 h. The results for the Activity in [3], in series [9] and in series [11] were 0.6%, 0.3% and 0.65%, respectively. The IC50 is 81 nM in [5] and 325 nM in [8]. The GI50 in series [6] came to 162 nM; in series [10], 386 nM; with BaF3, 270 nM; in series [12], 1850 nM.

On to `Cc1ccc(NC(=O)c2ccc(CN3CCN(C)CC3)cc2)cc1Nc1nccc(-c2cccnc2)n1` [IMATINIB], for which the inhibition entry in series [13] is “Active”.
